Drawing on PubChem BioAssay AID588418 (The Scripps Research Institute Molecular Screening Center, 2011), this text covers IC50 for one molecule.

The source made the active and inactive calls.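 The calls were made as follows: active = IC50 at or below 1000 nM; inactive = IC50 above 1000 nM.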

The test concerns the target Protein-arginine deiminase type-4 (Homo sapiens) (UniProt Q9UM07). The test is described as follows: recombinant human PAD4 inhibitors – biochemical, BAEE substrate, citrulline absorbance, 7-point 0-10 µM, late-stage follow-up (AID 588418). To be noted: recombinant PAD4, BAEE citrulline colorimetric absorbance. In a few lines:
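Assay system: recombinant PAD4 / Reagent: BAEE substrate at 10 mM / Doses: 7-concentration series spanning 0 to 10 µM compound / Schedule: 15 min enzyme–compound pre-incubation plus 15 min substrate reaction, 37 °C / Technique: colorimetric citrulline absorbance at 540 nm, diacetyl monoxime/thiosemicarbazide reagent / Replication: two repeats per concentration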

Chain of Protein-arginine deiminase type-4 (Homo sapiens) (Q9UM07 whole entry, looked up): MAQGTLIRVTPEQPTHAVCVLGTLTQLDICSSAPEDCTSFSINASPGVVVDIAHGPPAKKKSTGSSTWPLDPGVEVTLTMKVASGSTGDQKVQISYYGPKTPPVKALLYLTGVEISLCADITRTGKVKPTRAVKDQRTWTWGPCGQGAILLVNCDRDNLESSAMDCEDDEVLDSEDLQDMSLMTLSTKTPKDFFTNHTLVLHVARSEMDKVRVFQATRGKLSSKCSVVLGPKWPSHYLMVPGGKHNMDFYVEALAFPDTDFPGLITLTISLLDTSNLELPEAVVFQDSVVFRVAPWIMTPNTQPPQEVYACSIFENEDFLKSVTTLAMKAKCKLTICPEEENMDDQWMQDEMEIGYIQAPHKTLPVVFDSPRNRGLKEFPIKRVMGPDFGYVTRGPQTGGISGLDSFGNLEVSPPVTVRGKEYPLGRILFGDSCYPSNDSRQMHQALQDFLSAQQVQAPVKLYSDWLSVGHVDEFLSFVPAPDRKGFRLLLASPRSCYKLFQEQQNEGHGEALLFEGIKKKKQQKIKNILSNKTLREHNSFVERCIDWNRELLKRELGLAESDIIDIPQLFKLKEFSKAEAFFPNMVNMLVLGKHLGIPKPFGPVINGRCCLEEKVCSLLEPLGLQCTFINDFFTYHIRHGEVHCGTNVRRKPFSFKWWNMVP

`COC1=C(N)C(=O)c2ncccc2C1=O`: the IC50 entry was “inactive”.
